In ChEMBL document CHEMBL1125056, “Heterosubstituted anthracene-9,10-dione analogues. The synthesis and antitumor evaluation of 5,8-bis[(aminoalkyl)amino]naphtho[2,3-b] thiophene-4,9-diones” (1990):
≈ marks a conversion by molar mass, not a printed value.

Tests used:
[1] = system: L1210; test: T/C in % was determined against L1210 murine leukemia cells at a dose of 4 x3 mg/kg 60 - day survivors =3/6; type: functional, Mus musculus
[2] = system: L1210; test: Compound was tested for the concentration required to inhibit L1210 murine leukemia cell growth by 50% of control; type: functional; details: Mus musculus, read-out: ID50 (the source's name)
Summary of the method: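 L1210 cells grown in suspension in McCoy's 5A with 10% horse serum, glutamine, penicillin and streptomycin at 37 °C in 10% CO2. Drug was added from DMSO to 5 × 10^4 cells/mL at final 0.01, 0.1 and 10 μg/mL. After 72 h continuous exposure, cells were counted on a Coulter counter.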

[3] = system: L1210; test: T/C in % was determined against L1210 murine leukemia cells at a dose of 8 x3 mg/kg; 60 - day survivors =1/6; type: functional, Mus musculus
[4] = system: L1210; test: T/C in % was determined against L1210 murine leukemia cells at a dose of 12.5 x2 mg/kg; 60 - day survivors =1/6; type: functional, Mus musculus
[5] = system: L1210; test: T/C in % was determined against L1210 murine leukemia cells at a dose of 12.5x2 mg/kg; 60 - day survivors =0/6; type: functional, Mus musculus
[6] = system: P388 leukemia (mouse); test: T/C in % was determined against P388 murine leukemia cells at a dose of 50 x2 mg/kg; 60 - day survivors =0/6
[7] = system: P388 leukemia (mouse); test: T/C in % was determined against P388 murine leukemia cells at a dose of 25 x2 mg/kg; 60 - day survivors =0/6
[8] = system: L1210; test: T/C in % was determined against L1210 murine leukemia cells at a dose of 50 x3 mg/kg; 60 - day survivors =0/6; type: functional, Mus musculus
[9] = system: L1210; test: T/C in % was determined against L1210 murine leukemia cells at a dose of 25 x3 mg/kg; 60 - day survivors =0/6; type: functional, Mus musculus
[10] = system: P388 leukemia (mouse); test: T/C in % was determined against P388 murine leukemia cells at a dose of 100 x1 mg/kg; Toxic
[11] = system: L1210; test: T/C in % was determined against L1210 murine leukemia cells at a dose of 25x3 mg/kg; 60 - day survivors =3/6; type: functional, Mus musculus
[12] = system: L1210; test: T/C in % was determined against L1210 murine leukemia cells at a dose of 6.25 x3 mg/kg; 60 - day survivors =1/6; type: functional, Mus musculus
[13] = system: L1210; test: T/C in % was determined against L1210 murine leukemia cells at a dose of 25 x3 mg/kg; 60 - day survivors =1/6; type: functional, Mus musculus
[14] = system: L1210; test: T/C in % was determined against L1210 murine leukemia cells at a dose of 50 x3 mg/kg
[15] = system: L1210; test: T/C in % was determined against L1210 murine leukemia cells at a dose of 12.5 x3 mg/kg; type: functional, Mus musculus

NCCNc1ccc(NCCN)c2c1C(=O)c1ccsc1C2=O
T/C [1]: 325%
IC50 [2]: 0.026 µg/mL (≈ 0.0787 µM)
T/C [3]: 400%
T/C [4]: 386%

O=C1c2ccsc2C(=O)c2c(NCCO)ccc(NCCO)c21
IC50 [2]: > 10 µg/mL

O=C1c2ccsc2C(=O)c2c(NCCN3CC3)ccc(NCCN3CC3)c21
T/C [5]: 104%
T/C [6]: 114%
IC50 [2]: 0.0035 µg/mL (≈ 0.00915 µM)
T/C [7]: 112%

CN(C)CCNc1ccc(NCCN(C)C)c2c1C(=O)c1ccsc1C2=O
T/C [8]: 109%
T/C [6]: 128%
IC50 [2]: 0.038 µg/mL (≈ 0.0983 µM)
T/C [9]: 107%
T/C [10]: Toxic
T/C [7]: 108%

O=C1c2ccsc2C(=O)c2c(NCCNCCO)ccc(NCCNCCO)c21
T/C [11]: 333%
T/C [12]: 403%
IC50 [2]: 0.064 µg/mL (≈ 0.153 µM)

O=C1c2ccsc2C(=O)c2c(NCCBr)ccc(NCCBr)c21
IC50 [2]: 5.2 µg/mL (≈ 11.3 µM)

O=C1c2ccccc2C(=O)c2c(NCCNCCO)ccc(NCCNCCO)c21 [AMETANTRONE]
T/C [13]: 203%
T/C [14]: 146%
T/C [15]: 177%
